Data taken from ChEMBL document CHEMBL1770061, “Synthesis and antiproliferative activity of new cytotoxic azanaphthoquinone pyrrolo-annelated derivatives: Part II” (Bioorg Med Chem Lett, 2011).
In brackets after ≈: the same amount, converted by molar mass.

Tests used:
NCI-H460 [1] = test: Antiproliferative activity against human NCI-H460 cells assessed as growth inhibition at 3.16 ug/ml after 48 hrs by XTT assay; type: functional; conditions: NCI-H460, 48 h
In short: (§1)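 This is the same 48 h XTT assay: 10-point half-log series, 0.3% final DMSO, 3 h XTT/PMS, A490, with untreated cells as 0% and blanks as 100% inhibition. Inhibition at the highest tested concentration was scored as none (<30%) or moderate (≥30%).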

SK-OV-3 [2] = test: Antiproliferative activity against human SKOV3 cells assessed as growth inhibition at 3.16 ug/ml after 48 hrs by XTT assay; type: functional; conditions: SK-OV-3, 48 h; in short: as §1
[3] = Antiproliferative activity against human RKOp27 cells after 48 hrs by XTT assay; type: functional, cell-based; conditions: RKOp27, 48 h
In short: (§2)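 Compounds were added from DMSO stocks as a 10-point half-log dilution series, with final DMSO adjusted to 0.3%. Cells were incubated for 45 h at 37 °C/5% CO2, then with 1 mg/ml XTT plus PMS for a further 3 h. Absorbance at 490 nm was read after 48 h total. Untreated cells were set as 0% and cell-free blanks as 100% inhibition. EC50 came from nonlinear regression of at least two independent assays.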

[4] = Antiproliferative activity against human RKOp27IND cells assessed as growth inhibition at 3.16 ug/ml after 48 hrs by XTT assay; type: functional; in short: as §1
SF-268 [5] = test: Antiproliferative activity against human SF268 cells after 48 hrs by XTT assay; type: functional, cell-based; conditions: SF-268, 48 h; in short: as §2
[6] = Antiproliferative activity against human KB/HeLa cells after 48 hrs by XTT assay; type: functional, cell-based; in short: as §2
NCI-H460 [7] = test: Antiproliferative activity against human NCI-H460 cells after 48 hrs by XTT assay; type: functional, cell-based; conditions: NCI-H460, 48 h; in short: as §2
SK-OV-3 [8] = test: Antiproliferative activity against human SKOV3 cells after 48 hrs by XTT assay; type: functional, cell-based; conditions: SK-OV-3, 48 h
In short: (§3)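 Compounds dissolved in DMSO were added as a 10-point half-log dilution series, with final DMSO adjusted to 0.3%. Cells were incubated 45 h at 37 °C/5% CO2, then XTT (1 mg/ml) plus PMS was added for 3 h more (48 h total). Absorbance was read at 490 nm. Untreated cells were set as 0% inhibition and cell-free blanks as 100%. EC50 was fitted by nonlinear regression from ≥2 independent assays and reported as mean ± SD.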

SF-268 [9] = test: Antiproliferative activity against human SF268 cells assessed as growth inhibition at 3.16 ug/ml after 48 hrs by XTT assay; type: functional; conditions: SF-268, 48 h; in short: as §1
[10] = Antiproliferative activity against human RKOp27 cells assessed as growth inhibition at 3.16 ug/ml after 48 hrs by XTT assay; type: functional; conditions: RKOp27, 48 h; in short: as §1
[11] = Antiproliferative activity against human KB/HeLa cells assessed as growth inhibition at 3.16 ug/ml after 48 hrs by XTT assay; type: functional; in short: as §1
[12] = Chemical stability of the compound in KH2PO4/Na2HPO4 buffer at pH 5.5 after 6 hrs by NMR spectroscopy; type: physicochemical; conditions: pH 5.5, 6 h
In short: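 Compounds were exposed at 37 °C to a KH2PO4/Na2HPO4 buffer at pH 5.5, prepared according to the European Pharmacopoeia.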

[13] = Antiproliferative activity against human RKOp27IND cells after 48 hrs by XTT assay; type: functional, cell-based; in short: as §3

| SMILES | inhibition at 3.16 µg/mL (NCI-H460 [1]) [%] | inhibition at 3.16 µg/mL (SK-OV-3 [2]) [%] | EC50 [3] [µg/mL] | inhibition at 3.16 µg/mL [4] [%] | EC50 (SF-268 [5]) [µg/mL] | EC50 [6] [µg/mL] | EC50 (NCI-H460 [7]) [µg/mL] | EC50 (SK-OV-3 [8]) [µg/mL] | inhibition at 3.16 µg/mL (SF-268 [9]) [%] | inhibition at 3.16 µg/mL [10] [%] | inhibition at 3.16 µg/mL [11] [%] | Stability [12] | EC50 [13] [µg/mL] |
| --- | --- | --- | --- | --- | --- | --- | --- | --- | --- | --- | --- | --- | --- |
| CN(C)CCc1cn(CCNCCO)c2c1C(=O)c1ccncc1C2=O | < 30 | < 30 | > 3.16 | < 30 | > 3.16 | > 3.16 | – | – | – | – | – | – | – |
| CN(C)CCc1cn(CCCCCCCN2CC2)c2c1C(=O)c1ccncc1C2=O | – | – | > 3.16 | < 30 | – | > 3.16 | > 3.16 | > 3.16 | < 30 | – | – | – | – |
| CN(C)CCc1c[nH]c2c1C(=O)c1ccncc1C2=O | < 30 | < 30 | – | < 30 | – | – | – | – | < 30 | < 30 | < 30 | – | – |
| CN(C)CCc1cn(CCCCO)c2c1C(=O)c1ccncc1C2=O | < 30 | < 30 | – | < 30 | – | – | – | – | < 30 | < 30 | < 30 | – | – |
| O=C1c2ccncc2C(=O)c2c1ccn2CCCC1CO1 (stereo not given) | – | < 30 | > 3.16 | < 30 | – | > 3.16 | > 3.16 | – | ≥ 30 | – | – | Stable | – |
| O=C1c2ccncc2C(=O)c2c1ccn2CC(O)CN1CC1 (stereo not given) | – | – | 0.899 (≈ 3.02 µM) | – | > 3.16 | 0.747 (≈ 2.51 µM) | 2.21 (≈ 7.44 µM) | > 3.16 | – | – | – | – | > 3.16 |
| O=C1c2ccncc2C(=O)c2c1ccn2CC1CO1 (stereo not given) | – | – | 0.026 (≈ 0.102 µM) | – | 0.2 (≈ 0.787 µM) | 0.062 (≈ 0.244 µM) | 0.062 (≈ 0.244 µM) | 0.265 (≈ 1.04 µM) | – | – | – | Stable | 1.3 (≈ 5.11 µM) |
| CN(C)CCCn1cc(CCN(C)C)c2c1C(=O)c1cnccc1C2=O | – | – | > 3.16 | – | > 3.16 | > 3.16 | > 3.16 | > 3.16 | – | – | – | – | > 3.16 |
| CS(=O)(=O)OCCCCCCCn1ccc2c1C(=O)c1cnccc1C2=O | < 30 | < 30 | – | < 30 | – | – | – | – | < 30 | < 30 | < 30 | – | – |
| CN(C)CCc1cn(CCO)c2c1C(=O)c1ccncc1C2=O | < 30 | < 30 | > 3.16 | < 30 | – | > 3.16 | – | – | < 30 | – | – | – | – |
| CN(C)CCc1cn(CCCCCCCOS(C)(=O)=O)c2c1C(=O)c1ccncc1C2=O | – | – | – | – | – | – | – | – | – | – | – | Unstable | – |
| CNCCn1cc(CCN(C)C)c2c1C(=O)c1cnccc1C2=O | – | – | > 3.16 | – | > 3.16 | > 3.16 | > 3.16 | > 3.16 | – | – | – | – | > 3.16 |
| CN(C)CCCc1cn(CCCN(C)C)c2c1C(=O)c1ccncc1C2=O | – | < 30 | > 3.16 | < 30 | – | – | > 3.16 | – | < 30 | – | < 30 | – | – |
| CN(C)CCc1cn(CCCCOS(C)(=O)=O)c2c1C(=O)c1ccncc1C2=O | – | – | – | – | – | – | – | – | – | – | – | Unstable | – |
| CN(C)CCc1cn(CCN2CC2)c2c1C(=O)c1ccncc1C2=O | – | – | 0.784 (≈ 2.32 µM) | – | 2.41 (≈ 7.12 µM) | 0.972 (≈ 2.87 µM) | > 3.16 | 2.74 (≈ 8.09 µM) | – | – | – | – | 2.36 (≈ 6.99 µM) |
| CS(=O)(=O)OCCn1ccc2c1C(=O)c1cnccc1C2=O | – | < 30 | – | ≥ 30 | – | – | > 3.16 | – | < 30 | < 30 | < 30 | – | – |
| O=C1c2ccncc2C(=O)c2c1ccn2CCCCCCC(O)CN1CC1 (stereo not given) | – | < 30 | > 3.16 | < 30 | – | > 3.16 | > 3.16 | – | < 30 | – | – | – | – |
| O=C1c2ccncc2C(=O)c2c1ccn2CCCCN1CC1 | – | – | 0.299 (≈ 1.01 µM) | – | 1.89 (≈ 6.41 µM) | 0.549 (≈ 1.86 µM) | 0.727 (≈ 2.46 µM) | 2.19 (≈ 7.4 µM) | – | – | – | – | 2.23 (≈ 7.55 µM) |
| O=C1c2c(O)ccc(O)c2C(=O)c2c(NCCNCCO)ccc(NCCNCCO)c21 [MITOXANTRONE] | – | – | 0.0865 (≈ 0.195 µM) | – | 0.315 (≈ 0.709 µM) | 0.355 (≈ 0.799 µM) | 0.122 (≈ 0.275 µM) | 0.121 (≈ 0.272 µM) | – | – | – | – | 0.763 (≈ 1.72 µM) |
| O=C1c2ccncc2C(=O)c2c1ccn2CCCC(O)CN1CC1 (stereo not given) | – | < 30 | > 3.16 | < 30 | – | > 3.16 | > 3.16 | – | < 30 | – | – | – | – |
| O=C1c2ccncc2C(=O)c2c1ccn2CCCCCCCN1CC1 | – | – | 1.19 (≈ 3.54 µM) | – | > 3.16 | > 3.16 | > 3.16 | > 3.16 | – | – | – | – | > 3.16 |
| CN(C)CCCc1c[nH]c2c1C(=O)c1ccncc1C2=O | – | < 30 | – | < 30 | – | – | – | – | < 30 | < 30 | < 30 | – | – |
| O=C1c2ccncc2C(=O)c2c1ccn2CCCCCCC1CO1 (stereo not given) | < 30 | < 30 | – | < 30 | – | – | – | – | < 30 | < 30 | < 30 | Stable | – |
| CN(C)CCc1cn(CCCCN2CC2)c2c1C(=O)c1ccncc1C2=O | – | – | 0.205 (≈ 0.559 µM) | – | 1.39 (≈ 3.8 µM) | 0.512 (≈ 1.4 µM) | 0.722 (≈ 1.97 µM) | 1.51 (≈ 4.12 µM) | – | – | – | – | 1.35 (≈ 3.68 µM) |
| O=C1c2ccncc2C(=O)c2c1ccn2CCN1CC1 | – | < 30 | > 3.16 | – | > 3.16 | > 3.16 | > 3.16 | – | – | – | – | – | > 3.16 |
| CS(=O)(=O)OCCCCn1ccc2c1C(=O)c1cnccc1C2=O | – | < 30 | > 3.16 | < 30 | > 3.16 | > 3.16 | > 3.16 | – | – | – | – | – | – |
| CN(C)CCc1cn(CCCCCCCO)c2c1C(=O)c1ccncc1C2=O | < 30 | < 30 | – | < 30 | – | – | – | – | < 30 | < 30 | < 30 | – | – |
| CN(C)CCc1cn(CCN(C)C)c2c1C(=O)c1ccncc1C2=O | < 30 | < 30 | – | < 30 | – | – | – | – | < 30 | < 30 | < 30 | – | – |
